Columns and labels:
[1] = biological target: Estrogen receptor beta (Homo sapiens) (UniProt Q92731); assay: Displacement of [6,7-3H]17 beta-estradiol from human recombinant ER beta assessed as relative binding affinity incubated for 18 hrs at 4 degC by radiometric binding assay relative to estradiol
Method in brief: (§1)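 Human recombinant ERα or ERβ, 0.5 µg/tube, in buffer of 20 mM Tris–HCl pH 8.0, 0.3 M NaCl, 1 mM EDTA, 10 mM 2-mercaptoethanol, 0.2 mM PMSF. Incubated with 4 nM [6,7-³H]17β-estradiol ± unlabeled competitor, 4 °C, 18 h, in duplicate. Collected on nitrocellulose filter, washed, read by liquid scintillation. RBA taken with estradiol as 100; […] is the ERβ/ERα RBA ratio.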

Homo sapiens = species: Homo sapiens; assay: Ratio of RBA for human recombinant ER beta to RBA for human recombinant ER alpha; method in brief: as §1
[2] = biological target: T1, Estrogen receptor (Homo sapiens) (UniProt P03372); assay: Displacement of [6,7-3H]17 beta-estradiol from human recombinant ER alpha assessed as relative binding affinity incubated for 18 hrs at 4 degC by radiometric binding assay relative to estradiol; method in brief: as §1
T1 sequence (whole entry): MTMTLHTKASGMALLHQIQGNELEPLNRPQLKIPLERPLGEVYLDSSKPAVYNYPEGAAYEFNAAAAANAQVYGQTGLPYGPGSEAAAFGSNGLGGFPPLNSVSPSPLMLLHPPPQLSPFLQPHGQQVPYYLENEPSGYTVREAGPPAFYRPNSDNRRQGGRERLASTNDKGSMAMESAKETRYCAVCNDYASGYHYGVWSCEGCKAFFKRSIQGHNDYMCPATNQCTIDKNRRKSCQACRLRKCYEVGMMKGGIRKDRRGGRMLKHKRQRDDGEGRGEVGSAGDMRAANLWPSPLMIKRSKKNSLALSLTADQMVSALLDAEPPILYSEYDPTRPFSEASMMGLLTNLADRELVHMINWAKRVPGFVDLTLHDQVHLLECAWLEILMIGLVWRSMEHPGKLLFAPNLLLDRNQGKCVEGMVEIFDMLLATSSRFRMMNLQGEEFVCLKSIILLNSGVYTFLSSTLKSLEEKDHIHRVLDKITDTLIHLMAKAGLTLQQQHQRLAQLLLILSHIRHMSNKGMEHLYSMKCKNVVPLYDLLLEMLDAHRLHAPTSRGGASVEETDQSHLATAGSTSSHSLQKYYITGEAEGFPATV

MCF7 [3] = assay: Estrogenic activity in human MCF7 cells assessed as increase in cell proliferation incubated for 4 days by WST-8 assay relative to estradiol; assay type: functional; details: MCF7, 96 h
Method in brief: (§2)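 MCF-7 cells kept in D-MEM with 10% FBS at 37 °C, 5% CO2. Before assay, switched to phenol red-free low-glucose D-MEM with 5% sFBS and seeded at 2000 cells/well. Serial dilutions, 1×10^-13 to 1×10^-6 M, given alone, DMSO as control. 4 days in triplicate, medium replaced after 2 days. WST-8 added, absorbance at 450 nm after 2–4 h. EC50 from sigmoidal curves; Emax relative to E2 as 100.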

MCF7 [4] = assay: Anti-estrogenic activity in human MCF7 cells assessed as reduction in estradiol-induced increase in cell proliferation incubated for 4 days by WST-8 assay; assay type: functional, cell-based; details: MCF7, 96 h
Method in brief: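 MCF-7 cells in phenol red-free low-glucose D-MEM with 5% sFBS, 2000 cells/well. Serial dilutions, 1×10^-13 to 1×10^-6 M, given with 0.1 nM estradiol, DMSO as control. 4 days in triplicate, medium with compound and estradiol renewed at day 2. Growth read by WST-8, absorbance at 450 nm after 2–4 h. IC50 from sigmoidal dose–response curves.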

MCF7 [5] = assay: Estrogenic activity in human MCF7 cells assessed as increase in cell proliferation incubated for 4 days by WST-8 assay; assay type: functional, cell-based; details: MCF7, 96 h; method in brief: as §2

Estrogen receptor beta (Homo sapiens), sequence (Q92731 whole entry): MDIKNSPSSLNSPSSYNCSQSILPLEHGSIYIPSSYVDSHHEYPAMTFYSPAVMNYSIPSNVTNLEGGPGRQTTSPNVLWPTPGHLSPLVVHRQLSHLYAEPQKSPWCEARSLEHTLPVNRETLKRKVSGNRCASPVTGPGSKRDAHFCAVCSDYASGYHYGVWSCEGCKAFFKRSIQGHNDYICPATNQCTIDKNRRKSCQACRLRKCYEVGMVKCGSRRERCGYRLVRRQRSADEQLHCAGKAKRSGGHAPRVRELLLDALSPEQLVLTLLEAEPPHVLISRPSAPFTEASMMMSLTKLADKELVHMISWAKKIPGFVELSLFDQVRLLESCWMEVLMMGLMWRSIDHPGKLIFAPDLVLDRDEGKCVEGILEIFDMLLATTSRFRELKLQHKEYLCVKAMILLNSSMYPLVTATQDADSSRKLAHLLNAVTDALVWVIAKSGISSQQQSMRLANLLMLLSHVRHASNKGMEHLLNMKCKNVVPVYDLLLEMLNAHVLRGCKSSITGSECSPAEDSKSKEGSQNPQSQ

SMILES | RBA [1] | Ratio (Homo sapiens) | RBA [2] | IC50 (MCF7 [4]) | EC50 (MCF7 [5]) | Emax (MCF7 [3])
Oc1ccc(C(c2ccc(O)cc2)C2CCC(F)(F)CC2)cc1 | 3.93% | 1.3 | 2.71% | > 1000 nM | 22.5 nM | 80%
CC1(C)CCCC(C(c2ccc(O)cc2)c2ccc(O)cc2)C1 (stereo unspecified) | 30.7% | 0.3 | 98.8% | 64.9 nM | 2.4 nM | 74%
Oc1ccc(C(c2ccc(O)cc2)C2CCCC(F)(F)C2)cc1 (stereo unspecified) | 4.29% | 0.7 | 5.78% | 19.6 nM | 16.6 nM | 58%
Oc1ccc(C(c2ccc(O)cc2)C2CCC(Cl)(Cl)CC2)cc1 | 0.158% | 0.2 | 0.662% | > 1000 nM | 304 nM | 78%
Oc1ccc(C(c2ccc(O)cc2)C2CCCCC2)cc1 | 15.5% | 2.3 | 6.71% | > 1000 nM | 54.1 nM | 79%
Oc1ccc(C(c2ccc(O)cc2)C2CCCC3(C2)SCCCS3)cc1 (stereo unspecified) | 8.43% | 0.2 | 50.6% | > 1000 nM | 0.39 nM | 80%

Second part, led by results:

RBA [1] | Ratio (Homo sapiens) | RBA [2] | IC50 (MCF7 [4]) | EC50 (MCF7 [5]) | SMILES | Emax (MCF7 [3])
13.7% | 3 | 4.61% | > 1000 nM | 48.8 nM | Oc1ccc(C(c2ccc(O)cc2)C2CCCC2)cc1 | 69%
15.7% | 1 | 15.3% | > 1000 nM | 4.6 nM | Oc1ccc(C(c2ccc(O)cc2)C2CCCC(Cl)(Cl)C2)cc1 (stereo unspecified) | 70%
0.18% | 0.2 | 0.957% | > 1000 nM | 211 nM | Oc1ccc(C(c2ccc(O)cc2)C2CCC(Br)(Br)CC2)cc1 | 64%
29.3% | 1.3 | 21.9% | > 1000 nM | 0.8 nM | Oc1ccc(C(c2ccc(O)cc2)C2CCCC3(CCCCC3)C2)cc1 (stereo unspecified) | 74%
35.2% | 1.2 | 28.4% | 63.1 nM |  | CC1(C)CC(C(c2ccc(O)cc2)c2ccc(O)cc2)CC(C)(C)C1 | 32%
3.02% | 1.2 | 3.64% | > 1000 nM | 68.4 nM | CC1(C)CCC(C(c2ccc(O)cc2)c2ccc(O)cc2)CC1 | 72%
0.219% | 0.5 | 0.465% | > 1000 nM |  | Oc1ccc(C(c2ccc(O)cc2)C2CCC3(CC2)OCCO3)cc1 | 22%

From ChEMBL document CHEMBL3627694, “Estrogenic activity of bis(4-hydroxyphenyl)methanes with cyclic hydrophobic structure” (Bioorg Med Chem, 2015)
